In ChEMBL document CHEMBL2311442, “Identification of novel antimycobacterial chemical agents through the in silico multi-conformational structure-based drug screening of a large-scale chemical library” (Eur J Med Chem, 2013):
Activity calls are given as the source filed them. The rule behind the calls is not given here.

How the values were obtained:
[1] = Cytotoxicity against human SH-SY5Y at 50 uM after 2 days by CCK8 assay; format: cell-based; settings: 48 h
Procedure, shortened: (§1)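 MDCK (5.0 x 10^3/well) and SH-SY5Y (1.5 x 10^4/well) in DMEM with 10% FBS, penicillin/streptomycin, 2 mM glutamine. Starved in 0.25% FBS (MDCK overnight, SH-SY5Y 2 days), then given compound at 50 uM in 0.25% FBS medium. Exposure: MDCK 1 day, SH-SY5Y 2 days. CCK-8 added, 3 h, WST-8 formazan A450. Isoniazid 50 uM control; mean ± SEM, n=4; Dunnett's test.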

[2] = tested on: Mycobacterium vanbaalenii; assay: Growth inhibition of Mycobacterium vanbaalenii at 50 uM after 18 hrs; format: functional; settings: Mycolicibacterium vanbaalenii
Procedure, shortened: (§2)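 Mycobacteria grown overnight or 2 days at 37 C, 300 rpm in 3.7% brain heart infusion broth; M. smegmatis diluted 8x before seeding. Diluted culture incubated with compound (M. vanbaalenii 50 uM, M. smegmatis 100 uM). Controls: 0.3% DMSO (negative), isoniazid (positive). A595 read at 4, 8, 18, 24 h. Mean ± SEM of four experiments; Dunnett's test.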

Escherichia coli [3] = assay: Toxicity against Escherichia coli JM 109 at 50 uM after 24 hrs; format: organism-based; settings: in vivo
MDCK = assay: Cytotoxicity against MDCK at 50 uM after 1 day by CCK8 assay; format: cell-based, Canis lupus familiaris; settings: dog, 24 h; procedure, shortened: as §1
[4] = tested on: Mycobacterium vanbaalenii; assay: Growth inhibition of Mycobacterium vanbaalenii at 50 uM up to 24 hrs; format: functional; settings: Mycolicibacterium vanbaalenii; procedure, shortened: as §2
[5] = tested on: Mycolicibacterium smegmatis; assay: Growth inhibition of Mycobacterium smegmatis at 100 uM after 24 hrs; format: functional, organism-based; procedure, shortened: as §2
[6] = tested on: Mycobacterium vanbaalenii; assay: Antimycobacterial activity against Mycobacterium vanbaalenii incubated up to 24 hrs; format: functional, Mycolicibacterium vanbaalenii
Procedure, shortened: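 M. vanbaalenii grown overnight or 2 days at 37 C, 300 rpm in 3.7% brain heart infusion broth, diluted, then incubated in medium with compound across a dose range. Growth read as A595 at 4, 8, 18 and 24 h; growth rate (%) taken from 24 h culture. IC50 from dose-response; mean ± SD, four independent experiments.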

Escherichia coli [7] = assay: Toxicity against Escherichia coli BL21 at 50 uM after 24 hrs
Thymidylate kinase = target: T1, Thymidylate kinase (Mycobacterium tuberculosis, UniProt P9WKE1); assay: Inhibition of Mycobacterium tuberculosis thymidine monophosphate kinase
T1 sequence (P9WKE1 whole entry): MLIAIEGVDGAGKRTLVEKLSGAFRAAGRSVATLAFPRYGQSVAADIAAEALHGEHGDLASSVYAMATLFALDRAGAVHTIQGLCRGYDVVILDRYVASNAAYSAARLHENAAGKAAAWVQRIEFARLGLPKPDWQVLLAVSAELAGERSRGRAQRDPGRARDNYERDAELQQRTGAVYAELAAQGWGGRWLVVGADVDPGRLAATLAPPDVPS

[8] = target: T2, Enoyl-[acyl-carrier-protein] reductase [NADH] (Mycobacterium tuberculosis, UniProt P9WGR1); assay: Inhibition of Mycobacterium tuberculosis InhA
T2 sequence (P9WGR1 whole entry): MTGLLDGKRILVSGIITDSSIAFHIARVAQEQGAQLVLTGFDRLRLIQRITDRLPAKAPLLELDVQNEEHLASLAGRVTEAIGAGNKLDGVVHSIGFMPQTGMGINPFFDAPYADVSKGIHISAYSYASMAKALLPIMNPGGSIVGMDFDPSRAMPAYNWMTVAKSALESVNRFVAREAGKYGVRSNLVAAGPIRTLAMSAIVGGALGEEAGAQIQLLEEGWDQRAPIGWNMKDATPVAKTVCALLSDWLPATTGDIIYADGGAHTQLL

Row | Compound | growth inhibition (GI) [2] | growth inhibition (GI) [4] | growth inhibition (GI) [5] | IC50 [6] [µM] | further results
1 | O=C(Oc1cccc2cccnc12)c1ccc(S(=O)(=O)c2ccc(Cl)cc2)cc1 | Active | Active | Active | 20 | Activity [1]: Non-toxic; Activity (Escherichia coli [3]): Non-toxic; Activity (MDCK): Non-toxic; Activity (Escherichia coli [7]): Non-toxic
2 | NNC(=O)c1ccncc1 [ISONIAZID] | Active |  | Active | 2.6 | 
3 | CCc1cc(=O)oc2cc(OCC(=O)OCc3ccccc3)c(Cl)cc12 | Active | Active | inactive |  | 
4 | COc1ccc(-c2cc3ccccc3oc2=O)cc1NC(=O)COc1ccc(Cl)cc1C |  | inactive |  |  | 
5 | CCOc1ccc(NC(=O)CSc2nc3ccc(NC(=O)c4ccccc4C)cc3s2)cc1 |  | inactive |  |  | 
6 | O=C(Nc1ccc(OCc2ccccc2)cc1)C1CCN(C(=O)c2ccc([N+](=O)[O-])cc2)CC1 |  | inactive |  |  | 
7 | Cc1cn([C@H]2C[C@H](CN=[N+]=[N-])[C@@H](COP(=O)(O)O)O2)c(=O)[nH]c1=O |  |  |  |  | Ki (Thymidylate kinase): 10 µM
8 | Cc1ccc(Nc2nc(Nc3ccc(C)cc3)nc(Sc3nnc(C)s3)n2)cc1 | Active | Active | Active | 22 | Activity [1]: Toxic; Activity (Escherichia coli [3]): Non-toxic; Activity (MDCK): Toxic; Activity (Escherichia coli [7]): Non-toxic
9 | CCCCc1cc(=O)oc2cc(OCC(=O)OCC)c(Cl)cc12 |  | inactive |  |  | 
10 | CCCc1cc(=O)oc2cc(OCC(=O)OCc3ccccc3)c(Cl)cc12 |  | inactive |  |  | 
11 | CC(C)Oc1cccc(-c2cc(C(=O)NCCc3ccc(S(N)(=O)=O)cc3)c3ccccc3n2)c1 | Active | Active | Active | 15 | Activity [1]: Non-toxic; Activity (Escherichia coli [3]): Non-toxic; Activity (MDCK): Non-toxic; Activity (Escherichia coli [7]): Non-toxic
12 | NC(=O)C1=CN([C@@H]2O[C@H](COP(=O)(O)OP(=O)(O)OC[C@H]3O[C@@H](n4cnc5c(N)ncnc54)[C@H](O)[C@@H]3O)[C@@H](O)[C@H]2O)C=C[C@H]1C(=O)c1ccncc1 |  |  |  |  | Ki [8]: 0.00075 µM
13 | COC(=O)COc1ccc(NC(=O)c2ccc(C(C)(C)C)cc2)cc1 |  | inactive |  |  | 
